Assays:
Stromelysin-1 [1] = target: T1, Stromelysin-1 (Homo sapiens, UniProt P08254); test: Inhibition of Matrix Metalloprotease-3
In short: (§1)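 Stromelysin-1, recombinant human C-terminally truncated form, used at 10 nM final. Conditions: room temperature; Hepes 20 mM, CaCl₂ 5 mM, Brij35 0.02%, cysteine 0.5 mM; inhibitor in degassed methanol (2% final) preincubated 3 min. Reaction started with quenched-fluorescence substrate Mca-PLGL-Dpa-AR-NH₂ (10 μM final), read at ex 330/em 430 nm every minute for 30 min. IC50 came from rate fit v_i = v_0/(1+[I]/IC50).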

[2] = target: T2, Matrix metalloproteinase-9 (Homo sapiens, UniProt P14780); test: Inhibition of Matrix Metalloprotease-9
In short: (§2)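 Gelatinase-B, a recombinant C-terminally truncated form expressed in Pichia pastoris, used at 2 nM final. Buffer was 20 mM Hepes, 5 mM CaCl₂, 0.02% Brij35, 0.5 mM cysteine, at room temperature. Inhibitor in degassed methanol (2% final) was added 3 min before 10 μM Mca-Pro-Leu-Gly-Leu-Dpa-Ala-Arg-NH₂. Fluorescence at 330/430 nm was logged per minute for 30 min; IC50 was fitted to v_i = v_0/(1+[I]/IC50).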

Interstitial collagenase [3] = target: T3, Interstitial collagenase (Homo sapiens, UniProt P03956); test: Inhibition of Matrix Metalloprotease-1
T3 sequence (P03956 whole entry): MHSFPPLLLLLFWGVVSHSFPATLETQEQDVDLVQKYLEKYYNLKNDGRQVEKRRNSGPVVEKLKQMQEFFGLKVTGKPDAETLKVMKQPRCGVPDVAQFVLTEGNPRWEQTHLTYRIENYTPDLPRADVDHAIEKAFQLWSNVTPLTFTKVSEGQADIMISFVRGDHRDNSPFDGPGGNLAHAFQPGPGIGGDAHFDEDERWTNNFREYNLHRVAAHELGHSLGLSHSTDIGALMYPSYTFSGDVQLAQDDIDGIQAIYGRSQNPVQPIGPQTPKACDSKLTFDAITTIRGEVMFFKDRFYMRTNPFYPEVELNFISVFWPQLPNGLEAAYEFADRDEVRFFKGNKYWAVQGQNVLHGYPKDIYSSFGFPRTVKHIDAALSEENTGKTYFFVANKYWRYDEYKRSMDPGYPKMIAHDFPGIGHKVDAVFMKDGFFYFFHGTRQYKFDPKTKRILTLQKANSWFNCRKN
In short: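 Recombinant C-terminally truncated human collagenase-1 at 10 nM final, in 20 mM Hepes, 5 mM CaCl₂, 0.02% Brij35, 0.5 mM cysteine at room temperature. Inhibitor was added in degassed methanol (2% final), then 3 min later 10 μM Mca-Pro-Leu-Gly-Leu-Dpa-Ala-Arg-NH₂. Fluorescence (ex 330/em 430 nm) was read each minute for 30 min; IC50 was fitted as v_i = v_0/(1+[I]/IC50).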

Matrilysin = target: T4, Matrilysin (Homo sapiens, UniProt P09237); test: Inhibition of matrilysin (Matrix metalloprotease-7)
T4 sequence (P09237 whole entry): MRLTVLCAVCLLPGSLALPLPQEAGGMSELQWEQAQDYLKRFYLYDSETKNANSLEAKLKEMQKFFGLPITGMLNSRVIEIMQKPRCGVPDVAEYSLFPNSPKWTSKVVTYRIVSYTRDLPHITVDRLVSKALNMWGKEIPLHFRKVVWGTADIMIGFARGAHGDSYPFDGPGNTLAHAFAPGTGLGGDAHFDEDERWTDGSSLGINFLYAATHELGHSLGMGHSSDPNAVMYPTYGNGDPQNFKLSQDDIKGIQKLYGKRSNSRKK
In short: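 Matrilysin (recombinant C-terminally truncated human) at 0.5 nM final, room temperature, in buffer of 20 mM Hepes, 5 mM CaCl₂, 0.02% Brij35, 0.5 mM cysteine. Inhibitor was added from degassed methanol (2% final) with 3 min preincubation, then 10 μM quenched-fluorescence Mca-PLGL-Dpa-AR-NH₂ substrate. Fluorescence (ex 330/em 430 nm) was read once a minute for 30 min; IC50 came from v_i = v_0/(1+[I]/IC50).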

Stromelysin-1 [4] = target: T1, Stromelysin-1; test: Inhibition of stromelysin-1; in short: as §1
[5] = target: T2, Matrix metalloproteinase-9; test: Inhibition of gelatinase-B (Matrix metalloprotease-9); set-up: species or system Komagataella pastoris; in short: as §2
Interstitial collagenase [6] = target: T3, Interstitial collagenase; test: Inhibition of collagenase-1 (Matrix metalloprotease-1)
Stromelysin-1 [7] = target: T1, Stromelysin-1; test: Inhibition of stromelysin (Matrix metalloprotease-3); in short: as §1

T2 sequence (P14780 whole entry, the tested form may be a part): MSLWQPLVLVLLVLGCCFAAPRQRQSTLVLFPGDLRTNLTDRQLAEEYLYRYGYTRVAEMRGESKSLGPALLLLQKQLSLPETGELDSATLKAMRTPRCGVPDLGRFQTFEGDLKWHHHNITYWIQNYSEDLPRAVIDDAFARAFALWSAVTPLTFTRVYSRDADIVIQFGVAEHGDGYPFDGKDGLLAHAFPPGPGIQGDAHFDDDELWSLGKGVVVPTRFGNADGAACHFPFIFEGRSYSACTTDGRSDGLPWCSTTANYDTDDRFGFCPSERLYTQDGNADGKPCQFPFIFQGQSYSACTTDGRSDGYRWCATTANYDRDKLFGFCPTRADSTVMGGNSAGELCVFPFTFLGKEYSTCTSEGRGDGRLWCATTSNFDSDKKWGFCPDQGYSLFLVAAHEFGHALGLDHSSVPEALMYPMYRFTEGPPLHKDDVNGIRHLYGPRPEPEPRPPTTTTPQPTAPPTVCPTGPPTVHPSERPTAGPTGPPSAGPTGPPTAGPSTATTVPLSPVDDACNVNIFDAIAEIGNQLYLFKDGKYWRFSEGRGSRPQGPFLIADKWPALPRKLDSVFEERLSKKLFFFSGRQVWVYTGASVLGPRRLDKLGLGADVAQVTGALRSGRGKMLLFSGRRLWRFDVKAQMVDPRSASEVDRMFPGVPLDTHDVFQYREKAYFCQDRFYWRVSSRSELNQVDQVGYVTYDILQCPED
T1 sequence (P08254 whole entry, the tested form may be a part): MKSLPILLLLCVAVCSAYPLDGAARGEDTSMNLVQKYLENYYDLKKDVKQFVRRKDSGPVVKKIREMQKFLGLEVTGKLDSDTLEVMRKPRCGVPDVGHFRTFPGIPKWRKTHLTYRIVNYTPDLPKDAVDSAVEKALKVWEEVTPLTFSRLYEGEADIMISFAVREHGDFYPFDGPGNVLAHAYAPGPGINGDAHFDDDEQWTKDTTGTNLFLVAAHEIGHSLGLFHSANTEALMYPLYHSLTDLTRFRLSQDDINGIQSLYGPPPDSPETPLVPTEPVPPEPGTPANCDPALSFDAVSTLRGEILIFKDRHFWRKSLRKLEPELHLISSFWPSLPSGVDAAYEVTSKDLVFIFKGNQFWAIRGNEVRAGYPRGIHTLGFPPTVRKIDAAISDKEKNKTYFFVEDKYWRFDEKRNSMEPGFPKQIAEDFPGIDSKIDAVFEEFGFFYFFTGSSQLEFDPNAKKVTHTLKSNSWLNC

| IC50 (Stromelysin-1 [1]) | IC50 [2] | IC50 (Interstitial collagenase [3]) | IC50 (Matrilysin) | IC50 (Stromelysin-1 [4]) | IC50 [5] | IC50 (Interstitial collagenase [6]) | IC50 (Stromelysin-1 [7]) | SMILES |
| --- | --- | --- | --- | --- | --- | --- | --- | --- |
| 3800 nM | 79 nM | 30 nM |  |  |  |  |  | COc1ccc(CN2C(=O)[C@H](CS)NC(=O)[C@@H]2CC2CCCCC2)cc1 |
| 19000 nM | 2360 nM | 319 nM |  |  |  |  |  | CCCCN1C(=O)[C@H](CS)NC(=O)[C@@H]1Cc1ccccc1 |
| 2400 nM | 87 nM | 35 nM |  |  |  |  |  | O=C1N[C@@H](CS)C(=O)N(Cc2ccc3ccccc3n2)[C@H]1CC1CCCCC1 |
|  |  |  | 4800 nM | > 40000 nM | 12000 nM |  |  | O=C1N[C@@H](CS)C(=O)N(CC2CCCCC2)[C@@H]1CC1CCCCC1 |
|  |  |  | > 40000 nM |  | 7000 nM | 2600 nM | > 40000 nM | O=C1N[C@H](CS)C(=O)N(CC2CCCCC2)[C@H]1CC1CCCCC1 |
| 4040 nM | 2360 nM | 64 nM |  |  |  |  |  | COc1ccc(CN2C(=O)[C@H](CS)NC(=O)[C@@H]2Cc2ccccc2)cc1 |
|  |  |  |  |  |  | 2000 nM |  | CCCCCCN1C(=O)[C@H](Cc2cccnc2)NC(=O)[C@H]1CS |
|  |  |  | > 40000 nM | > 40000 nM | > 40000 nM | 14000 nM |  | O=C1N[C@H](CS)C(=O)N(CC2CCCCC2)[C@@H]1CC1CCCCC1 |
|  |  |  |  |  |  | 10000 nM |  | CCCCCCCCN1C(=O)[C@H](Cc2cccnc2)NC(=O)[C@H]1CS |
| 3400 nM | 370 nM | 220 nM |  |  |  |  |  | CCCC[C@H]1C(=O)N[C@@H](CS)C(=O)N1CC1CCCCC1 |
| 2910 nM | 121 nM | 47 nM | 590 nM |  | 113 nM | 47 nM | 2300 nM | O=C1N[C@@H](CS)C(=O)N(CC2CCCCC2)[C@H]1CC1CCCCC1 |
